Assay [1] concerns MCF7. In words: Cell cycle arrest in human MCF7 cells assessed as S phase accumulation at 2 times GI50 after 24 hrs by flow cytometry. Type of assay: functional. (Flow cytometry measures light scatter and fluorescence of single cells or particles in a stream.)
In assay [2] the test system is MCF7. Put plainly: Cell cycle arrest in human MCF7 cells assessed as […] phase accumulation at 2 times GI50 after 24 hrs by flow cytometry. Type of assay: functional.
Assay [3] relates to M21. In words: Inhibition of nuclear translocation of thioredoxin 1 in human M21 cells at 50 uM after 18 hrs by immunocytochemistry. The format is functional, cell-based. The essentials: (§1)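 M21 cells seeded on fibronectin-coated coverslips, held 18 h at 37 °C, then treated with compounds (5–50 µM; reference agents 0.1–40 µM) or 0.1% DMSO. Fixed in 3.7% formaldehyde, permeabilized with 0.1% saponin, and blocked in 3% BSA. Stained 1 h at 37 °C with anti-thioredoxin-1 monoclonal (1/200), then with Alexa-488 anti-mouse IgG plus DAPI for nuclei.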

The subject of assay [4] is MCF7. In words: Cell cycle arrest in human MCF7 cells assessed as G2/M phase accumulation at 2 times GI50 after 24 hrs by flow cytometry. The format is functional.
Assay [5] deals with M21. Put plainly: Inhibition of nuclear translocation of thioredoxin 1 in human M21 cells at 10 uM after 18 hrs by immunocytochemistry. Type of assay: functional, cell-based. The method, boiled down:
as §1

For assay [6], the system named is MCF7. Put plainly: Cell cycle arrest in human MCF7 cells assessed as G2/M phase accumulation at 2 times GI50 after 24 hrs by flow cytometry.
In assay [7] the test system is MCF7. In words: Cell cycle arrest in human MCF7 cells assessed as S phase accumulation at 2 times GI50 after 24 hrs by flow cytometry.
The subject of assay [8] is MCF7. Put plainly: Growth inhibition of human MCF7 cells after 48 hrs by sulforhodamine B assay. Type of assay: functional. The conditions noted are these: MCF7, 48 h. The method, boiled down:
(§2)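 NCI-style sulforhodamine B assay. HT-29 (5×10³), M21 or MCF-7 (3.5×10³) cells were grown 24 h, then given DMSO-solubilized drug at 100 to 0.7 µM final (DMSO <0.5%) for 48 h. Fixed in cold 10% TCA, stained with 0.1% SRB, read at 585 nm after subtracting a day-0 plate. Inhibition is relative to DMSO controls; GI50 from at least triplicate runs.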
Background: Sulforhodamine B stains cellular protein and so reports cell mass.

The subject of assay [9] is M21. In words: Inhibition of nuclear translocation of thioredoxin 1 in human M21 cells at 25 uM after 18 hrs by immunocytochemistry. Type of assay: functional, cell-based. The essentials:
as §1

Assay [10] has as its system MCF7. In words: Cell cycle arrest in human MCF7 cells assessed as G0/G1 phase accumulation at 2 times GI50 after 24 hrs by flow cytometry.
In the next assay the test system is HT-29. Put plainly: Growth inhibition of human HT29 cells after 48 hrs by sulforhodamine B assay. The format is functional. Particulars: HT-29, 48 h. The essentials:
as §2

The test system of assay [11] is M21. Put plainly: Growth inhibition of human M21 cells after 48 hrs by sulforhodamine B assay. Particulars: M21, 48 h. Type of assay: functional. The essentials:
as §2

Assay [12] has as its system M21. In words: Inhibition of nuclear translocation of thioredoxin 1 in human M21 cells at 0.1 uM after 18 hrs by immunocytochemistry. The format is functional, cell-based. The essentials: as §1

Calls of active or inactive are those of the source. No cut-off for these calls is given here.

As to `O=C(NCCCl)Nc1cccc(OC2CCCCCC2)c1`, the Activity in the assay on MCF7 [1] is given as 22%; in the assay with MCF7 [2] it was 72%; with MCF7 [4] it was 6%. Further, the outcome with M21 [3] was Active.
Take `O=C(NCCCl)Nc1ccc2ccccc2c1`: the outcome in the assay on M21 [5] and in the assay on M21 [3] was Active.
As usually defined, the GI50 is the concentration that inhibits growth by half. The low end stands for greater sensitivity of the cells, the high end for lower sensitivity of the cells. As to `c1cc(NC2=NCCO2)cc(OC2CCCCCC2)c1`, the Activity with MCF7 [6] amounted to 24%; with MCF7 [7], 28%; with MCF7 [10], 48%. Also, the GI50 came out at 14.8 µM in the assay on MCF7 [8], 6.9 µM with HT-29 and 14.4 µM with M21 [11]. Moreover, the result in the assay with M21 [9] and with M21 [3] was Active.
In the case of `c1ccc(Oc2cccc(NC3=NCCO3)c2)cc1`, the GI50 in the assay on MCF7 [8] amounted to 12.2 µM; in the assay with HT-29, 5.5 µM; in the assay on M21 [11], 9.6 µM. Moreover, the result in the assay with M21 [9] and in the assay with M21 [3] was inactive.
As for `c1cc2c(cc1NC1=NCCO1)CCC2`, the result with M21 [9] and with M21 [3] was Active.
Regarding `COc1cc2c(c(OC)c1OC)-c1ccc(OC)c(=O)cc1[C@@H](NC(C)=O)CC2` [COLCHICINE], the figures for the Activity in the assay on MCF7 [1], in the assay with MCF7 [2] and in the assay on MCF7 [4] were 19%, 19% and 62%, respectively. Besides, the outcome in the assay with M21 [12] was inactive.
Turning to `c1ccc(COc2ccc(NC3=NCCO3)cc2)cc1`, the GI50 with MCF7 [8] stood at 11.1 µM; in the assay on HT-29, 10.3 µM; in the assay on M21 [11] it was 15.9 µM. For the same compound, the outcome with M21 [9] and with M21 [3] was Active.
Consider `O=C(NCCCl)Nc1cccc(OC2CCCCC2)c1`, for which the values for the Activity in the assay with MCF7 [1], with MCF7 [2] and with MCF7 [4] were 33%, 59% and 8%, respectively. Moreover, the result with M21 [3] was Active.
As to `O=C(NCCCl)Nc1ccc(I)cc1`, the Activity is 33% in the assay with MCF7 [1], 25% in the assay on MCF7 [2] and 42% in the assay on MCF7 [4]. The result in the assay with M21 [5] and in the assay with M21 [3] was Active.
As for `c1ccc(-c2ccc(NC3=NCCO3)cc2)cc1`, the figures for the concentration for 50% growth inhibition (GI50) in the assay on MCF7 [8], with HT-29 and in the assay on M21 [11] were 10.6 µM, 5.8 µM and 8.8 µM, respectively. For the same compound, the outcome in the assay with M21 [9] and in the assay with M21 [3] was Active.
Consider `O=C(NCCCl)Nc1ccc(C2CCCCC2)cc1`, for which the values for the Activity with MCF7 [1], with MCF7 [2] and in the assay on MCF7 [4] were 13%, 71% and 16%, respectively. Moreover, in the assay with M21 [3], the outcome was Active.
In the case of `CC[C@]1(O)C[C@@H]2CN(CCc3c([nH]c4ccccc34)[C@@](C(=O)OC)(c3cc4c(cc3OC)N(C)[C@H]3[C@@](O)(C(=O)OC)[C@H](OC(C)=O)[C@]5(CC)C=CCN6CC[C@]43[C@@H]65)C2)C1`, in the assay on M21 [12], the outcome was inactive.
Consider `O=C(NCCCl)Nc1cccc(OC2CCCC2)c1`, for which the values for the Activity in the assay on MCF7 [1], in the assay with MCF7 [2] and with MCF7 [4] were 24%, 64% and 12%, respectively. Moreover, in the assay with M21 [3], the outcome was Active.
Take `O=C(NCCCl)Nc1ccc(-c2ccccc2)cc1`: the GI50 in the assay on MCF7 [8] stood at 42 µM; in the assay on HT-29, 8.3 µM; in the assay on M21 [11], 14.5 µM. Moreover, the outcome in the assay on M21 [9] and in the assay with M21 [3] was Active.
On to `O=C(NCCCl)Nc1ccc(OC2CCCC2)cc1`, for which the Activity with MCF7 [1] was found to be 19%; in the assay on MCF7 [2], 72%; in the assay on MCF7 [4], 9%. For the same compound, the result in the assay on M21 [3] was Active.
Regarding `O=C(NCCCl)Nc1ccc2c(c1)CCC2`, the result in the assay on M21 [9] was Active.
As for `O=C(NCCCl)Nc1ccc(OC2CCCCC2)cc1`, the figures for the Activity in the assay on MCF7 [1], in the assay on MCF7 [2] and with MCF7 [4] were 29%, 57% and 14%, respectively. Moreover, the result in the assay on M21 [3] was Active.
As for `CC(C)(C)c1ccc(NC(=O)NCCCl)cc1`, the Activity with MCF7 [1] was 24%; in the assay with MCF7 [2], 17%; with MCF7 [4], 58%. Besides, the outcome in the assay with M21 [5] and with M21 [3] was inactive.
For `O=C(NCCCl)Nc1ccc(OC2CCCCCC2)cc1`, the results for the Activity in the assay with MCF7 [1], with MCF7 [2] and with MCF7 [4] were 19%, 75% and 6%, respectively. Also, the result in the assay with M21 [3] was Active.
Regarding `Cc1ccc(NC(=O)NCCCl)cc1C`, the result with M21 [9] and with M21 [5] was inactive.
Take `c1cc(NC2=NCCO2)cc(OC2CCCCC2)c1`: the Activity with MCF7 [6] was found to be 38%; with MCF7 [7], 19%; in the assay with MCF7 [10], 43%. Besides, the GI50 in the assay with MCF7 [8] was found to be 15.9 µM; with HT-29 it was 4.4 µM; in the assay on M21 [11], 12 µM. Besides, the outcome in the assay with M21 [9] and with M21 [3] was Active.
Consider `Cc1ccc(NC2=NCCO2)cc1C`, for which the outcome in the assay with M21 [5] was Active.
Turning to `CC(=O)O[C@H]1C(=O)[C@@]2(C)[C@H]([C@H](OC(=O)c3ccccc3)[C@]3(O)C[C@H](OC(=O)[C@H](O)[C@@H](NC(=O)c4ccccc4)c4ccccc4)C(C)=C1C3(C)C)[C@]1(OC(C)=O)CO[C@@H]1C[C@@H]2O`, the result in the assay on M21 [12] was inactive.
For the compound `O=C(NCCCl)Nc1cccc(OCc2ccccc2)c1`, the GI50 in the assay on MCF7 [8] came out at 10 µM; with HT-29, 2.9 µM; in the assay on M21 [11], 6.5 µM. The result with M21 [5] and with M21 [3] was inactive.
For `O=C(NCCCl)Nc1ccc(Oc2ccccc2)cc1`, the result with M21 [9] and with M21 [5] was inactive.

Values taken from ChEMBL document CHEMBL1155784, “Aromatic 2-chloroethyl urea derivatives and bioisosteres. Part 2: Cytocidal activity and effects on the nuclear translocation of thioredoxin-1, and the cell cycle progression” (2008).
